Assay results published in ChEMBL document CHEMBL4382274, “NQO1-Selective Activated Prodrug of Triptolide: Synthesis and Antihepatocellular Carcinoma Activity Evaluation” (ACS Med Chem Lett, 2018).
Calls of active or inactive are those of the source. The rule behind the calls is not given here.

How the values were obtained:
[1] = Renal toxicity in Balb/c nude mouse xenografted with human HepG2 cells assessed as glomerular capillary loop lesions at 0.2 mg/kg, ip administered once daily for 15 days by hematoxylin and eosin staining based microscopic analysis; type: organism-based; conditions: in vivo, 360 h
Procedure, shortened: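 After 15 days of daily dosing, kidneys from xenografted nude mice were sectioned, H&E stained and examined at ×200 for glomerular capillary loop lesions, alongside control sections.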

HepG2 [2] = assay: Cytotoxicity against human HepG2 cells after 48 hrs by XTT assay; type: functional, cell-based; conditions: HepG2, 48 h
[3] = Hepatotoxicity in Balb/c nude mouse xenografted with human HepG2 cells assessed as effect on serum ALT levels at 0.2 mg/kg, ip administered once daily for 15 days; type: toxicity, organism-based; conditions: in vivo, 360 h
Procedure, shortened: (§1)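 HepG2-xenografted nude mice were dosed every day for 15 days. Serum ALT, AST, creatinine and blood urea nitrogen were measured and compared with the control.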

[4] = Renal toxicity in Balb/c nude mouse xenografted with human HepG2 cells assessed as increase in serum BUN levels at 0.2 mg/kg, ip administered once daily for 15 days; type: organism-based; conditions: in vivo, 360 h; procedure, shortened: as §1
[5] = Hepatotoxicity in Balb/c nude mouse xenografted with human HepG2 cells assessed as effect on serum AST levels at 0.2 mg/kg, ip administered once daily for 15 days; type: toxicity, organism-based; conditions: in vivo, 360 h; procedure, shortened: as §1
Hepatocyte = assay: Cytotoxicity against primary hepatocytes (unknown origin) after 48 hrs by XTT assay; type: cell-based
HepG2 [6] = assay: Antitumor activity against human HepG2 cells xenografted in Balb/c nude mouse assessed as reduction in tumor growth at 0.2 mg/kg, ip administered once daily for 15 days; type: functional, organism-based
Procedure, shortened: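 HepG2 cells were inoculated into nude mice, and daily ip dosing began one week later and ran for two weeks. Tumour volume was followed over the treatment, and tumours were weighed and imaged at the end. n = 8 mice/group; Student's t test was used against the control.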

[7] = Toxicity in Balb/c nude mouse at 0.2 mg/kg, ip; type: organism-based; conditions: in vivo
[8] = Toxicity in Balb/c nude mouse xenografted with human HepG2 cells assessed as change in body weight at 0.2 mg/kg, ip administered once daily for 15 days measured during compound dosing; type: organism-based; conditions: in vivo, 360 h
Procedure, shortened: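 Xenografted nude mice (8/group) received ip doses once daily for two weeks, starting one week after HepG2 inoculation. Body weight was recorded throughout the treatment period.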

[9] = Renal toxicity in Balb/c nude mouse xenografted with human HepG2 cells assessed as increase in serum creatinine levels at 0.2 mg/kg, ip administered once daily for 15 days; type: organism-based; conditions: in vivo, 360 h; procedure, shortened: as §1
[10] = Hepatotoxicity in Balb/c nude mouse xenografted with human HepG2 cells assessed as pathological abnormalities at 0.2 mg/kg, ip administered once daily for 15 days by hematoxylin and eosin staining based microscopic analysis; type: toxicity, organism-based; conditions: in vivo, 360 h
[11] = molecular target: T1, General transcription and DNA repair factor IIH helicase/translocase subunit XPB (Homo sapiens, UniProt P19447); assay: Inhibition of […] ATPase activity in human HeLa cell nuclear extracts; type: cell-based
T1 sequence (P19447 whole entry): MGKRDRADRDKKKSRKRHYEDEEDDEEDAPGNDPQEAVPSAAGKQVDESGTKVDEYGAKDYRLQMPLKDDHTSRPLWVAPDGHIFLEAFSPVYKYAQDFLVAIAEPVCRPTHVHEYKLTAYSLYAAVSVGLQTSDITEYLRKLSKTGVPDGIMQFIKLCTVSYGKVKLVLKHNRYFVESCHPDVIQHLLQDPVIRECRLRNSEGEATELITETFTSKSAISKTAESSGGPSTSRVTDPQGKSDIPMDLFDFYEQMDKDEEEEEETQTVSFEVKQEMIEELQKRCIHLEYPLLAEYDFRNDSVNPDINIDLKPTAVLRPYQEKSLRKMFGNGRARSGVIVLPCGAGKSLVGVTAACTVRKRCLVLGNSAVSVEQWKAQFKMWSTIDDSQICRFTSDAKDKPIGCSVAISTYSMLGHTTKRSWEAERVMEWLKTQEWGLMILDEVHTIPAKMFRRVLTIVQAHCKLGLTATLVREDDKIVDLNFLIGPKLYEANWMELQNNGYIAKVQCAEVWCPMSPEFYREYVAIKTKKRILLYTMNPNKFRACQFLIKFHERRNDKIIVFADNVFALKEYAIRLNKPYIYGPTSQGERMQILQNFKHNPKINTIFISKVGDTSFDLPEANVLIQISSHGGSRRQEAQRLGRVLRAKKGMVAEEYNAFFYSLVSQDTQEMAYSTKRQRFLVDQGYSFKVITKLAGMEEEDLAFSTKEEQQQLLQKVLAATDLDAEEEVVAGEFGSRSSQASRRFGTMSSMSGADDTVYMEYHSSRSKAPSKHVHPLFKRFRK

[12] = Ratio of AUC in KM mouse kidney to plasma at 1 mg/kg, ip administered as single dose; type: ADME, organism-based; conditions: other tissue
Procedure, shortened: (§2)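 Mice received a single ip dose at 1.0 mg/kg. Levels were measured in plasma, liver and kidney with a validated analytical method, and plasma was sampled over time to 2 h and beyond. Derived values were absorption, distribution and terminal half-lives, tmax, Cmax and AUC tissue/plasma ratios.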

[13] = Therapeutic index, ratio of IC50 for primary hepatocytes (unknown origin) to IC50 for human HepG2 cells; type: toxicity; conditions: primary hepatocytes (unknown origin) versus HepG2 cells, read-out: Ratio IC50
Keratinocyte = assay: Cytotoxicity against human keratinocytes after 48 hrs by XTT assay; type: cell-based
[14] = Plasma concentration in KM mouse at 1 mg/kg, ip administered as single dose after 2 hrs; type: ADME, organism-based; conditions: in vivo, BLD = below limit of detection; procedure, shortened: as §2
[15] = molecular target: NQO1 (NAD(P)H dehydrogenase [quinone] 1) (Homo sapiens, UniProt P15559); assay: Half life in human HepG2 cell lysates assessed as NQO1-mediated compound degradation at 10 uM in presence of NADPH by HPLC analysis; type: ADME, subcellular, Lysate
[16] = molecular target: T2, NAD(P)H dehydrogenase [quinone] 1 (Homo sapiens, UniProt P15559); assay: Prodrug activation in human HepG2 cell lysates assessed as NQO1-mediated CX-21 formation at 10 uM after 60 mins in presence of NADPH and NQO1 inhibitor dicoumarol by HPLC analysis; type: subcellular, Lysate; conditions: hepg2, 1 h
[17] = Time at which plasma concentration stays above in vitro IC50 for antiproliferative activity against human HepG2 cells in KM mouse at 1 mg/kg, ip administered as single dose; type: organism-based; conditions: in vivo; procedure, shortened: as §2
[18] = molecular target: T2, NAD(P)H dehydrogenase [quinone] 1; assay: Prodrug activation in human HepG2 cell lysates assessed as NQO1-mediated triptolide formation at 10 uM after 60 mins in presence of NADPH and NQO1 inhibitor dicoumarol by HPLC analysis; type: subcellular, Lysate; conditions: hepg2, 1 h
HeLa = assay: Cytotoxicity against human HeLa cells after 48 hrs by XTT assay; type: functional, cell-based
[19] = Terminal half life in KM mouse at 1 mg/kg, ip administered as single dose; type: ADME, organism-based; conditions: in vivo, read-out: beta t1/2; procedure, shortened: as §2
[20] = molecular target: T2, NAD(P)H dehydrogenase [quinone] 1; assay: Prodrug activation in human HepG2 cell lysates assessed as NQO1-mediated triptolide formation at 10 uM up to 60 mins in presence of NADPH by HPLC analysis; type: subcellular, Lysate; conditions: hepg2, 1 h
CYP450 = CYP450 (Homo sapiens, UniProt P04798+P05177+P05181+P08684+P10632+P10635+P11509+P11712+P13584+P20813+P20815+P20853+P24462+P24903+P33260+P33261+P51589+P78329+P98187+Q02928+Q08477+Q16678+Q16696+Q5TCH4+Q6VVX0+Q7Z449+Q8TAV3+Q96SQ9+Q9HB55); assay: Half life in human liver microsomes assessed as CYP450-mediated compound degradation at 10 uM by UV-HPLC analysis; type: ADME
Procedure, shortened: (§3)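 Compound was incubated for 1 h in vitro in human plasma or human liver microsomes, and half-life was determined from its disappearance.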

[21] = Hepatotoxicity in Balb/c nude mouse xenografted with human HepG2 cells assessed as effect on serum ALT levels at 0.3 to 1 mg/kg, ip administered once daily for 15 days; type: toxicity, organism-based; conditions: in vivo, 360 h
Procedure, shortened: (§4)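 Nude mice were dosed ip every day for 15 days at 0.2 mg/kg (reference), 0.3 mg/kg or 1.0 mg/kg. Serum ALT, AST, creatinine and BUN were measured. Kidney sections were H&E stained and examined at X200. Comparisons were made against control.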

[22] = Hepatotoxicity in Balb/c nude mouse xenografted with human HepG2 cells assessed as pathological abnormalities at 0.3 to 1 mg/kg, ip administered once daily for 15 days by hematoxylin and eosin staining based microscopic analysis; type: toxicity, organism-based; conditions: in vivo, 360 h
[23] = Toxicity in Balb/c nude mouse at 1 mg/kg, ip; type: organism-based; conditions: in vivo
Procedure, shortened: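 In a preliminary experiment, nude mice were given a single ip dose of 1.0 mg/kg and observed for toxic symptoms.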

A549 = assay: Cytotoxicity against human A549 cells after 48 hrs by XTT assay; type: functional, cell-based; conditions: A549, 48 h
[24] = Distribution half life in KM mouse at 1 mg/kg, ip administered as single dose; type: ADME, organism-based; conditions: in vivo, read-out: alphat1/2; procedure, shortened: as §2
[25] = Ratio of AUC in KM mouse liver to plasma at 1 mg/kg, ip administered as single dose; type: ADME, organism-based; conditions: other tissue; procedure, shortened: as §2
[26] = Tmax in KM mouse at 1 mg/kg, ip administered as single dose; type: ADME, organism-based; conditions: in vivo; procedure, shortened: as §2
[27] = Cytotoxicity against human skin fibroblasts after 48 hrs by XTT assay
[28] = Toxicity in Balb/c nude mouse xenografted with human HepG2 cells assessed as change in body weight at 0.3 to 1 mg/kg, ip administered once daily for 15 days measured during compound dosing; type: organism-based; conditions: in vivo, 360 h
Procedure, shortened: (§5)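 HepG2 xenograft in nude mice. Dosing began one week after cell inoculation, ip once daily for two weeks. Tumor volume was followed during treatment, tumor weight taken at the end, and body weight monitored throughout. n = 8 mice/group; Student's t test against control.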

[29] = Cmax in KM mouse at 1 mg/kg, ip administered as single dose; type: ADME, organism-based; set-up: dose 1 mg/kg, route intraperitoneal; conditions: in vivo; procedure, shortened: as §2
HepG2 [30] = assay: Cytotoxicity against human HepG2 cells after 48 hrs in presence of NQO1 inhibitor dicoumarol by XTT assay; type: functional, cell-based
[31] = molecular target: T2, NAD(P)H dehydrogenase [quinone] 1; assay: Prodrug activation in human HepG2 cell lysates assessed as NQO1-mediated CX-21 formation at 10 uM up to 60 mins in presence of NADPH by HPLC analysis; type: subcellular, Lysate; conditions: hepg2, 1 h
[32] = Hepatotoxicity in Balb/c nude mouse xenografted with human HepG2 cells assessed as effect on serum AST levels at 0.3 to 1 mg/kg, ip administered once daily for 15 days; type: toxicity, organism-based; conditions: in vivo, 360 h; procedure, shortened: as §4
HepG2 [33] = assay: Antitumor activity against human HepG2 cells xenografted in Balb/c nude mouse assessed as reduction in tumor growth at 0.3 to 1 mg/kg, ip administered once daily for 15 days; type: functional, organism-based; procedure, shortened: as §5
carboxyl ester hydrolase = assay: Half life in human plasma assessed as carboxyl ester hydrolase-mediated compound degradation at 10 uM by UV-HPLC analysis; type: ADME, cell-free; procedure, shortened: as §3
[34] = Plasma concentration in KM mouse at 1 mg/kg, ip administered as single dose at 2 hrs post dose; type: ADME, organism-based; procedure, shortened: as §2
HepG2 [35] = assay: Cytotoxicity against human HepG2 cells up to 20 uM after 48 hrs by XTT assay; type: functional, cell-based

T2 sequence (P15559 whole entry): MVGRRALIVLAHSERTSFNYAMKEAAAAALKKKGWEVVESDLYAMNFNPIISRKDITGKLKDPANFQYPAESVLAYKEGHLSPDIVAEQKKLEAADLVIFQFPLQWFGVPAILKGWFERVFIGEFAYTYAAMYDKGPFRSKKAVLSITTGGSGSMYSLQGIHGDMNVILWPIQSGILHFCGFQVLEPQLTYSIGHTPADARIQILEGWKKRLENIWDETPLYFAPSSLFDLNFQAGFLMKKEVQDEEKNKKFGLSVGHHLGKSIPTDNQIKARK
Chain of NQO1 (NAD(P)H dehydrogenase [quinone] 1) (P15559 whole entry): as above

CC(C)[C@]12O[C@H]1[C@@H]1O[C@]13[C@]1(O[C@H]1C[C@H]1C4=C(CC[C@@]13C)C(=O)OC4)[C@@H]2O [TRIPTOLIDE]
Activity [1]: Toxic | IC50 (HepG2 [2]): 43.3 nM | Activity [3]: Non-Toxic | Activity [4]: Toxic | Activity [5]: Non-Toxic | IC50 (Hepatocyte): 37.7 nM | Activity (HepG2 [6]): Active | Activity [7]: Non-Toxic | Activity [8]: Non-Toxic | Activity [9]: Toxic | Activity [10]: Non-Toxic | inhibition (INH) [11]: Active

CC1=C(C)C(=O)C(C(C)(C)CC(=O)O[C@@H]2[C@@]3(C(C)C)O[C@H]3[C@@H]3O[C@]34[C@]23O[C@H]3C[C@H]2C3=C(CC[C@@]24C)C(=O)OC3)=C(C)C1=O
Ratio [12]: < 5% | IC50 (HepG2 [2]): 54.3 nM | selectivity ratio [13]: 9.89 | IC50 (Keratinocyte): > 1000 nM | Cp [14]: Bld | half-life at 10 µM [15]: 7.27 min | Drug metabolism [16]: Metabolite_Notdetected | Time [17]: 40 min | Drug metabolism [18]: Metabolite_Notdetected | IC50 (Hepatocyte): 540 nM | IC50 (HeLa): 38.2 nM | half-life [19]: 154 min | Drug metabolism [20]: Metabolite_Detected | half-life at 10 µM (CYP450): > 60 min | Activity [21]: Non-Toxic | Activity [22]: Non-Toxic | Activity [23]: Non-Toxic | IC50 (A549): 59.4 nM | half-life [24]: 15.1 min | Ratio [25]: < 5% | Tmax [26]: 3 min | IC50 [27]: > 1000 nM | Activity [28]: Non-Toxic | Cmax [29]: 243 ng/mL | Activity (HepG2 [30]): inactive | Drug metabolism [31]: Metabolite_Detected | Activity [32]: Non-Toxic | inhibition (INH) [11]: Not Active | Activity (HepG2 [33]): Active | half-life at 10 µM (carboxyl ester hydrolase): > 60 min | concentration at 2 h [34]: 1.38 ng/mL

O=c1oc2ccccc2c(O)c1Cc1c(O)c2ccccc2oc1=O
Activity (HepG2 [35]): inactive
